Laboratory results: ChEMBL document CHEMBL5661986, “Discovery of the SMYD3 Inhibitor BAY-6035 Using Thermal Shift Assay (TSA)-Based High-Throughput Screening” (SLAS Discov, 2021)
The source made the active and inactive calls. No cut-off for these calls is given here.

How the values were obtained:
[1] = molecular target: DNMT3B-DNMT3L complex (Homo sapiens) (UniProt Q9UBC3+Q9UJW3); test: Inhibition of DNMT3B/DNMT3L (unknown origin); assay type: protein-complex assay
[2] = molecular target: Protein arginine N-methyltransferase 6 (Homo sapiens) (UniProt Q96LA8); test: Inhibition of PRMT6 (unknown origin)
Protein arginine N-methyltransferase 6 (Homo sapiens), sequence (Q96LA8 whole entry, looked up): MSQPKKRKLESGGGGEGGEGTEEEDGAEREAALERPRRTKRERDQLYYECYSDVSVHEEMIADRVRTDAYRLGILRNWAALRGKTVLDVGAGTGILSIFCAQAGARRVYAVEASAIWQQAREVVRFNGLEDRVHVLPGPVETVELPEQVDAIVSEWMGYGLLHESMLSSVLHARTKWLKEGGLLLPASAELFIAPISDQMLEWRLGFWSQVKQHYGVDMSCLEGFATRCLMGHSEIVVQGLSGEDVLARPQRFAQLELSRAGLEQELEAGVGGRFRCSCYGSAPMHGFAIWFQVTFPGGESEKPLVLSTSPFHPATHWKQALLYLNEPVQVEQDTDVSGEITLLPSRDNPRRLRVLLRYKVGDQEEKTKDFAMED

[3] = test system: HGC-27; test: Antiproliferative activity against human HGC-27 cells assessed as inhibition of cell viability measured for 3 to 5 days by alamar blue staining based assay; assay type: functional
[4] = Cytotoxicity against human MCF-10A cells assessed as inhibition of cell viability measured for 3 to 5 days by alamar blue staining based assay; assay type: toxicity
[5] = molecular target: T1, Histone-lysine N-methyltransferase SMYD3 (Homo sapiens) (UniProt Q9H7B4); test: Binding affinity to recombinant human SMYD3 expressed in Escherichia coli assessed as change in entropy at 0.3 mM by isothermal titration calorimetry
T1 sequence (whole entry): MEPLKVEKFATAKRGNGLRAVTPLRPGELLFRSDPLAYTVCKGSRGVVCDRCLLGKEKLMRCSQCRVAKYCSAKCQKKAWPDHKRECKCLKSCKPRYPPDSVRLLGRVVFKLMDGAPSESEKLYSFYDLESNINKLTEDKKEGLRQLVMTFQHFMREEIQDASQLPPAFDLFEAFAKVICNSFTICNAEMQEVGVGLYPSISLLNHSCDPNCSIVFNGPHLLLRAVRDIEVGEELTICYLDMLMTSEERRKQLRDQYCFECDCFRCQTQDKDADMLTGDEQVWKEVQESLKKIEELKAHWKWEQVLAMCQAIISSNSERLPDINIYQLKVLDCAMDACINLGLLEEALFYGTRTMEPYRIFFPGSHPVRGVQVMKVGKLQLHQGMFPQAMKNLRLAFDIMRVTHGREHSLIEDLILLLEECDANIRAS
Outline: (§1)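 Syringe held compound at 0.3 mM in 20 mM HEPES pH 7.4, 150 mM NaCl, 0.005% Tween 20, 2.5% DMSO; eight 4 µL injections at 180 s intervals into SMYD3.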

[6] = molecular target: T2, Histone-lysine N-methyltransferase SMYD3 (Homo sapiens, UniProt Q9H7B4); test: Binding affinity to recombinant human SMYD3 expressed in Escherichia coli assessed as dissociation constant by isothermal titration calorimetry; outline: as §1
T2 sequence (Q9H7B4 whole entry): T1 sequence (whole entry)

[7] = molecular target: Histone-arginine methyltransferase CARM1 (Homo sapiens) (UniProt Q86X55); test: Inhibition of PRMT4 (unknown origin)
Histone-arginine methyltransferase CARM1 (Homo sapiens), sequence (Q86X55 whole entry): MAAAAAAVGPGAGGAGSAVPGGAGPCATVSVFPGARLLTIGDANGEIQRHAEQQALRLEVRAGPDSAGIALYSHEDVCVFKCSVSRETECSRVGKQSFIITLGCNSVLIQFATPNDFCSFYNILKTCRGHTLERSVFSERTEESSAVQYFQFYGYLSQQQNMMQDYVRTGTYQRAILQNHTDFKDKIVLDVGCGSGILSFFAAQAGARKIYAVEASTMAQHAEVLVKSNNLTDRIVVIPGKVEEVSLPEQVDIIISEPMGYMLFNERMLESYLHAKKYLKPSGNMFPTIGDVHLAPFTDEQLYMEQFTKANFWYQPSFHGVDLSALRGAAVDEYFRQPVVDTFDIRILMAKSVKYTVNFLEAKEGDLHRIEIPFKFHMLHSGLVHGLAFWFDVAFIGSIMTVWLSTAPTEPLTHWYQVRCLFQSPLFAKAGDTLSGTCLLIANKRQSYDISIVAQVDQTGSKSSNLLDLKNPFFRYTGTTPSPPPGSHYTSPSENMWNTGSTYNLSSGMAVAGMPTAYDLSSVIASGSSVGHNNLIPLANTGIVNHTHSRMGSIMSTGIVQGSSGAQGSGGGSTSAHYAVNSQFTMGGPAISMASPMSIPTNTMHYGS

[8] = molecular target: Histone-lysine N-methyltransferase PRDM9 (Homo sapiens) (UniProt Q9NQV7); test: Inhibition of PRDM9 (unknown origin)
[9] = molecular target: T2, Histone-lysine N-methyltransferase SMYD3; test: Binding affinity to recombinant human SMYD3 expressed in Escherichia coli at varying 3H SAM substrate concentration of upto 3.5 uM with 10 fold Km concentration by scintillation proximity assay
Outline: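 SPA, 10 nM SMYD3 methylating biotinylated MAP3K2 249–273 peptide with 3H-SAM in 20 mM Tris pH 9, 2.5 mM DTT, 0.01% Triton X-100; 40 min, 23 °C, GuHCl quench.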

[10] = molecular target: T1, Histone-lysine N-methyltransferase SMYD3 (Homo sapiens); settings: dose 120.0 µM
[11] = molecular target: Histone-lysine N-methyltransferase SETD7 (Homo sapiens) (UniProt Q8WTS6); test: Inhibition of SETD7 (unknown origin)
Histone-lysine N-methyltransferase SETD7 (Homo sapiens), sequence (Q8WTS6 whole entry): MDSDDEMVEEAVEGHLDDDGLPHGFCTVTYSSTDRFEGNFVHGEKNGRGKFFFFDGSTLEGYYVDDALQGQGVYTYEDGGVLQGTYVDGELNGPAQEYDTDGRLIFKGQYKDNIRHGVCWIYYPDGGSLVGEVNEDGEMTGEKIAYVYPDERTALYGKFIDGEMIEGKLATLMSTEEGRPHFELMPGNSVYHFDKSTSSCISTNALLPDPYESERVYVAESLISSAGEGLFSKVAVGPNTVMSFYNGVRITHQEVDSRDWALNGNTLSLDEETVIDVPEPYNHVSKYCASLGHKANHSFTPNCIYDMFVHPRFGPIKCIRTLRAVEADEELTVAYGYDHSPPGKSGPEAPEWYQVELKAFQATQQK

[12] = molecular target: Ribosomal protein S6 kinase alpha-6 (Homo sapiens, UniProt Q9UK32); test: Inhibition of RSK4 (unknown origin)
[13] = molecular target: Histone-lysine N-methyltransferase KMT5B (Homo sapiens) (UniProt Q4FZB7); test: Inhibition of SUV420H1 (unknown origin)
Histone-lysine N-methyltransferase KMT5B (Homo sapiens), sequence (Q4FZB7 whole entry, looked up): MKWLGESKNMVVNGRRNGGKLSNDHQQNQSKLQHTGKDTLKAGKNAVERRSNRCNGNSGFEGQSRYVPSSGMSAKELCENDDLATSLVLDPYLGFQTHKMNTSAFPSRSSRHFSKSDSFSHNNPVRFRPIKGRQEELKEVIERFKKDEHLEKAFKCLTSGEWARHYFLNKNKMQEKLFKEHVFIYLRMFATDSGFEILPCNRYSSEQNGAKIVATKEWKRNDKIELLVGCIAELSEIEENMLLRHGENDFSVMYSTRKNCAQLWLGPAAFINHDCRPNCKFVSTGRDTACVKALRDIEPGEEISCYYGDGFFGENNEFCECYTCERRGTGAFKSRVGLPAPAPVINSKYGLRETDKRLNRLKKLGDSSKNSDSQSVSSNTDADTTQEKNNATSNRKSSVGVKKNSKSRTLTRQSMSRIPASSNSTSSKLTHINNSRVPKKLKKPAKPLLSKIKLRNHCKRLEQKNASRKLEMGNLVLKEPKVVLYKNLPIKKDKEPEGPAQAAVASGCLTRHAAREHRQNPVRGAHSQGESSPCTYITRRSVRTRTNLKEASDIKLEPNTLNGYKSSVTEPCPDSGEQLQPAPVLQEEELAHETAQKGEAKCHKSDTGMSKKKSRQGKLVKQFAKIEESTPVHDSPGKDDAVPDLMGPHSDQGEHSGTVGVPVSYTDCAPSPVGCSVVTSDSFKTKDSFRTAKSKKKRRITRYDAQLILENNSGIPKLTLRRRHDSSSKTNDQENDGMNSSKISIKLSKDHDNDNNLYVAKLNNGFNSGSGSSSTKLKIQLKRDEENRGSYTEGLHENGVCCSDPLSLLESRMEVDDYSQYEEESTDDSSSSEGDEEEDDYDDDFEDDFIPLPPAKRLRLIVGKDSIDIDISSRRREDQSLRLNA

[14] = molecular target: Aurora kinase A (Homo sapiens, UniProt O14965); test: Inhibition of Aurora A (unknown origin) by HTRF assay
[15] = molecular target: Histone-lysine N-methyltransferase SETD2 (Homo sapiens) (UniProt Q9BYW2); test: Inhibition of SETD2 (unknown origin)
[16] = molecular target: Receptor-type tyrosine-protein kinase FLT3 (Homo sapiens, UniProt P36888); test: Inhibition of FLT3 (unknown origin)
[17] = molecular target: Platelet-derived growth factor receptor beta (Homo sapiens, UniProt P09619); test: Inhibition of PDGFR beta (unknown origin)
[18] = test system: Jurkat; test: Antiproliferative activity against human Jurkat cells assessed as inhibition of cell viability measured for 3 to 5 days by alamar blue staining based assay; assay type: functional
[19] = molecular target: Histone-lysine N-methyltransferase 2A (Homo sapiens) (UniProt Q03164); test: Inhibition of MLL1 (unknown origin)
[20] = molecular target: MAP kinase-interacting serine/threonine-protein kinase 2 (Homo sapiens, UniProt Q9HBH9); test: Inhibition of MKNK2 (unknown origin) in presence of ATP
MAP kinase-interacting serine/threonine-protein kinase 2, sequence (Q9HBH9 whole entry): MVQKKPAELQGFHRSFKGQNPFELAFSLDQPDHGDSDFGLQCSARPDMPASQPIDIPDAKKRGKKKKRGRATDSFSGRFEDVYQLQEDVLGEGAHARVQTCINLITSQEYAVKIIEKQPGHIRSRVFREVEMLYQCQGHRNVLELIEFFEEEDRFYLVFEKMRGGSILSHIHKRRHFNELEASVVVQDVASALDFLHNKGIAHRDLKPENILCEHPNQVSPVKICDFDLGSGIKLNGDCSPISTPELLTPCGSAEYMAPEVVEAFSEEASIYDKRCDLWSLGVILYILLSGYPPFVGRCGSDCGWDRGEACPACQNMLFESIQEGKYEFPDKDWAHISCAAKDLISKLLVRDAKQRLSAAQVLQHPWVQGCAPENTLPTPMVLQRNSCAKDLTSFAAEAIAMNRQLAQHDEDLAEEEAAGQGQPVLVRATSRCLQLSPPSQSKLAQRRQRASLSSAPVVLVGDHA

[21] = molecular target: Phosphatidylinositol 5-phosphate 4-kinase type-2 alpha (Homo sapiens, UniProt P48426); test: Inhibition of human PIP4K2A
Phosphatidylinositol 5-phosphate 4-kinase type-2 alpha, sequence (P48426 whole entry): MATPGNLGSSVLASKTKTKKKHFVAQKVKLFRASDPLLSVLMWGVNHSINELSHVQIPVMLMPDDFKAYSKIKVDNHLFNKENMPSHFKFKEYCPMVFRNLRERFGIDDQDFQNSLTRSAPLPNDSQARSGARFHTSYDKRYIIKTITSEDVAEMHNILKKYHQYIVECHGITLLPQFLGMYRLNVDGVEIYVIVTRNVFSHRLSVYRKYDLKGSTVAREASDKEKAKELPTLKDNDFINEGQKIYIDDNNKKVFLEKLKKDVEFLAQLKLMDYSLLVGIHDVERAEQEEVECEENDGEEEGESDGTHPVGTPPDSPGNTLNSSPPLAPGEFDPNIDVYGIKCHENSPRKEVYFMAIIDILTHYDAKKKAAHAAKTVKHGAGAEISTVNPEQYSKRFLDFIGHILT

[22] = molecular target: Protein arginine N-methyltransferase 7 (Homo sapiens) (UniProt Q9NVM4); test: Inhibition of PRMT7 (unknown origin)
Protein arginine N-methyltransferase 7 (Homo sapiens), sequence (Q9NVM4 whole entry): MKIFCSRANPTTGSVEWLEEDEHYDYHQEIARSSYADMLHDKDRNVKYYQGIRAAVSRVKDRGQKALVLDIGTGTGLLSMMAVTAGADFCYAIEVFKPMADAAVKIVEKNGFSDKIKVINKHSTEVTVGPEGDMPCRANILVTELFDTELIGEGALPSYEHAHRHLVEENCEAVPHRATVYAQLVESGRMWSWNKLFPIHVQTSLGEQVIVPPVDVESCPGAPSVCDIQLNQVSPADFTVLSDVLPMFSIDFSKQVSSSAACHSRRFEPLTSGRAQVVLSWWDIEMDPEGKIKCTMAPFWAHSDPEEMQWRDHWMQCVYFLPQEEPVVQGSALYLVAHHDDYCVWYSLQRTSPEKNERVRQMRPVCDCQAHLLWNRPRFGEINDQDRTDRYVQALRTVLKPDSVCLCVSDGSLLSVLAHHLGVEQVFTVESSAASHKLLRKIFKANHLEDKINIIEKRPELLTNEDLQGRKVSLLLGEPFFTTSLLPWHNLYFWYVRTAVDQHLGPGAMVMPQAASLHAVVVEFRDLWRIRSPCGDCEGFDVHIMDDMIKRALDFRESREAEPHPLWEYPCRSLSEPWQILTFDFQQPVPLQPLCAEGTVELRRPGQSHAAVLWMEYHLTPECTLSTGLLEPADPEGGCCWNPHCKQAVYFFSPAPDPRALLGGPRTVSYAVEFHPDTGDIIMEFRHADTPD

[23] = test system: KYSE-30; test: Antiproliferative activity against human KYSE-30 cells assessed as inhibition of cell viability measured for 3 to 5 days by alamar blue staining based assay; assay type: functional
[24] = molecular target: T1, Histone-lysine N-methyltransferase SMYD3 (Homo sapiens); test: Binding affinity to recombinant human SMYD3 expressed in Escherichia coli assessed as change in enthalpy at 0.3 mM by isothermal titration calorimetry; outline: as §1
[25] = molecular target: Diacylglycerol kinase alpha (Mus musculus, UniProt O88673); test: Inhibition of mouse DGK alpha by ADP-Glo assay
[26] = test system: HT-29; test: Antiproliferative activity against human HT-29 cells assessed as inhibition of cell viability measured for 3 to 5 days by alamar blue staining based assay; assay type: functional
[27] = molecular target: Protein arginine N-methyltransferase 3 (Homo sapiens) (UniProt O60678); test: Inhibition of PRMT3 (unknown origin)
Protein arginine N-methyltransferase 3 (Homo sapiens), sequence (O60678 2-531 limits assumed): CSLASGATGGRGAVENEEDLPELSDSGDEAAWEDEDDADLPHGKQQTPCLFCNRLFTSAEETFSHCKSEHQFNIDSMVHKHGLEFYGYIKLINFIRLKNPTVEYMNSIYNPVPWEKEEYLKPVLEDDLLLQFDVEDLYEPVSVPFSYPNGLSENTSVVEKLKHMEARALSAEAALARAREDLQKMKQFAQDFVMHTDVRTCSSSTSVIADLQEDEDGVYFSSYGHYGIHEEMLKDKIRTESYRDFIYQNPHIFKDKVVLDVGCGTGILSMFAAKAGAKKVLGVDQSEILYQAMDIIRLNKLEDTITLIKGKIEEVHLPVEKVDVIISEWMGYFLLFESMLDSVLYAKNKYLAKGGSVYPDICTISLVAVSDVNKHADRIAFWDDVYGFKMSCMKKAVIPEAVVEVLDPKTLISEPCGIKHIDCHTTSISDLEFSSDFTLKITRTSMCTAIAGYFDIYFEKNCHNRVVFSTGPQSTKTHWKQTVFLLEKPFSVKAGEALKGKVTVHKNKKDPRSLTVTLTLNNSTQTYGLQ

[28] = molecular target: Cyclin-dependent kinase 2/cyclin E1 (Homo sapiens, UniProt P24941); test: Inhibition of CDK2/CyclinE (unknown origin) in presence of ATP; assay type: protein-complex assay
[29] = test system: Histone-lysine N-methyltransferase SMYD3 (Homo sapiens), Q9H7B4 [UNDEFINED MUTATION]; test: Inhibition of SMYD3 catalytic inactive mutant co-expressed with HA-tagged MAP3K2 transfected in human HeLa cells assessed as reduction of MAP3K2-K260me3 level at 1.1 uM incubated for 20 hrs by Western blotting analysis relative to control; assay type: cell-based
Outline: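 After 4 h, compound or DMSO for 20 h. Lysates immunoblotted for MAP3K2-K260me3 (in-house antibody), HA, SMYD3 and MAP3K2 with infrared secondaries. K260me3 signal normalized to HA; three technical replicates, mean ± SEM, nonlinear fit.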

DNMT3B-DNMT3L complex (Homo sapiens), sequence (Q9UJW3 whole entry, looked up, other chains not shown): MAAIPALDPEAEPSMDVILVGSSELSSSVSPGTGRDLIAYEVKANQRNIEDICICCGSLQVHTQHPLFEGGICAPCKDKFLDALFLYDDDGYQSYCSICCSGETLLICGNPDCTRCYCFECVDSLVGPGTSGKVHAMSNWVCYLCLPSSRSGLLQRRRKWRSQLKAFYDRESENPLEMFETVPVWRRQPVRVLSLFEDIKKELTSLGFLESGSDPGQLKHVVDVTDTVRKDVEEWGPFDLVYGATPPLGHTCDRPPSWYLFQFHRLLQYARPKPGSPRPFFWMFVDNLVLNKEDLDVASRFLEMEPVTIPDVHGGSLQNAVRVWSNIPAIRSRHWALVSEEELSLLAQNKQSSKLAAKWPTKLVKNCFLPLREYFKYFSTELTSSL

C[C@H]1CC(=O)Nc2cc(C(=O)NCCC3CC3)ccc2N1C(=O)N1CC2CC2C1 (stereo not given in full)
inhibition [1]: inactive
inhibition [2]: inactive
IC50 [3]: > 10 µM
IC50 [4]: > 10 µM
-TdeltaS [5]: -5 kcal/mol
deltaS [5]: 17 cal/mol.K
Kd [6]: 0.133 µM
inhibition [7]: inactive
inhibition [8]: inactive
IC50 [9]: Not Active
deltaTm [10]: 8.34 K
inhibition [11]: inactive
IC50 [12]: > 20 µM
inhibition [13]: inactive
IC50 [14]: > 20 µM
inhibition [15]: inactive
IC50 [16]: > 20 µM
IC50 [17]: > 20 µM
IC50 [18]: > 10 µM
inhibition [19]: inactive
IC50 [20]: > 20 µM
IC50 [21]: > 20 µM
inhibition [22]: inactive
IC50 [23]: > 10 µM
deltaH [24]: -4.2 kcal/mol
IC50 [25]: > 20 µM
IC50 [26]: > 10 µM
inhibition [27]: inactive
IC50 [28]: > 20 µM
inhibition [29]: 86%
